Measured values of several laboratories.
Lines come from different studies, so protocols differ.
Target: Serine/threonine-protein kinase ULK3 (ULK3, Homo sapiens, UniProt Q6PHR2)
One construct used (Q6PHR2 1-472): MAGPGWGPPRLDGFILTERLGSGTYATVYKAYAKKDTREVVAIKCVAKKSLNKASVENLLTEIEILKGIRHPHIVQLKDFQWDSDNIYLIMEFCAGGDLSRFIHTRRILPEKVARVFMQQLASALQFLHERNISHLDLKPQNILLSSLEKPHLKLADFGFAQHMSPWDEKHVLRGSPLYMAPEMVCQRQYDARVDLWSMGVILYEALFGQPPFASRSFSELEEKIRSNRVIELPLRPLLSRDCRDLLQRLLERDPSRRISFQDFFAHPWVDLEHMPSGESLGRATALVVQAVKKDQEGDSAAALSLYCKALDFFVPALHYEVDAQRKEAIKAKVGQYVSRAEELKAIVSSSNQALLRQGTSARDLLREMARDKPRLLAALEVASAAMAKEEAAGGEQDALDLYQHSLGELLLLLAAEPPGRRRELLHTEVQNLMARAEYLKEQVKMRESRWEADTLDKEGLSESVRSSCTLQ

COc1cccc2c(NCc3ccccc3)nc(-n3c(N)nc4ccccc43)nc12
inhibition (target engagement in cells; inhibitor; chemoproteomics; 20 mM): -11.6%

O=C(Nc1cnn(-c2csc(C(=O)NC3COC3)c2)c1)Nc1ccccc1Cl
remaining activity (enzyme activity; inhibitor; 5 µM): 111%

COc1cc(-c2cn(C3CCc4ccccc4N(CC(F)(F)F)C3=O)nn2)ccc1-n1ccc(C)n1 (centres unmarked)
remaining binding (cell-free assay; competition with immobilised ligand; 1 µM): 61%

Cc1sc(C(=O)NC2COC2)cc1-n1cc(NC(=O)Nc2c(F)cccc2Cl)cn1
remaining activity (enzyme activity; inhibitor; 10 µM): 105%

Cn1nc(C(F)(F)F)cc1-c1cnc(N2CCc3cc(S(=O)(=O)Nc4c(F)cc(Cl)cc4F)cc(N4CCCC4=O)c32)nc1
remaining binding (cell-free assay; competition with immobilised ligand; 1 µM): 100%

O=C1Nc2ccc(Cl)cc2C1=Cc1cc(Cl)c(O)c(Cl)c1
remaining signal (cell-free assay; 0.5 µM): 92.2%

c1ccc(N2CCN(Cc3nc4ccccc4[nH]3)CC2)nc1
remaining binding (binding; competition with immobilised ligand; 1 µM): 100%

CCN(CC)CCNC(=O)c1c(C)[nH]c(/C=C2\C(=O)Nc3ccc(F)cc32)c1C
remaining signal (cell-free assay; 0.5 µM): 57.4%

CCCS(=O)(=O)Nc1ccc(F)c(C(=O)c2c[nH]c3ncc(-c4ccc(Cl)cc4)cc23)c1F
inhibition (enzyme activity; inhibitor; 1 µM): < 10%

COc1cc2ncnc(Nc3ccc(F)c(Cl)c3)c2cc1OCCCN1CCOCC1
remaining signal (cell-free assay; 0.5 µM): 108%

Cc1cc(NC(=O)c2cccc3cc(-c4cccc5[nH]nc(N)c45)ccc23)ccc1F
activity vs control (enzyme activity; inhibitor; 0.1 µM): 98%

COc1cc2c(N3CCN(C(=O)Nc4ccc(OC(C)C)cc4)CC3)ncnc2cc1OCCCN1CCCCC1
remaining signal (cell-free assay; 0.5 µM): 101%

COc1cc(Cl)c(C(=O)N[C@@H](CN[C@H]2CC[C@@H](N)CC2)Cc2ccc(C#N)cc2)cc1-c1ccc(CN[C@H](C)c2ccc(C)cc2)o1
remaining activity (enzyme activity; inhibitor; 1 µM): 98%

Cc1cc(NC(=O)c2cccc(S(F)(F)(F)(F)F)c2)cc(-n2ccn3nc(-c4cccnc4)cc23)c1
remaining binding (cell-free assay; competition with immobilised ligand; 1 µM): 75.2%
